Assay results as given in ChEMBL document CHEMBL5046294, “Rational Design, Chemical Syntheses, and Biological Evaluations of Peripherally Selective Mu Opioid Receptor Ligands as Potential Opioid Induced Constipation Treatment” (J Med Chem, 2022).
The source made the active and inactive calls.

Legend:
[1] = system: Mus musculus; test: Gastroprokinetic activity in Swiss Webster mouse assessed as stimulation of gastrointestinal motility by measuring time required to defecation of red fecal pellet at 5 mg/kg, po incubated for 20 mins by carmine red dye assay; type: functional
Outline: (§1)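 Male Swiss Webster mice, 5–6 per group, housed singly. Compound or vehicle given s.c. or by oral gavage 5 min before morphine (10 or 5 mg/kg) or vehicle. 20 min after morphine, 0.2 mL of 6% carmine red in 0.5% CMC given orally (time 0). Time to first red pellet recorded, 6-h cutoff. Dunnett-corrected one-way ANOVA.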

[2] = system: Mus musculus; test: Gastroprokinetic activity in Swiss Webster mouse assessed as stimulation of gastrointestinal motility by measuring time required to defecation of red fecal pellet at 10 mg/kg, sc incubated for 20 mins by carmine red dye assay; type: functional
Outline: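 Male Swiss Webster mice (5–8 weeks, 25–35 g), singly caged, 5–6 per group. Compound or vehicle was given s.c. 5 min before morphine 10 mg/kg (or vehicle). 20 min after morphine, mice received 0.2 mL of 6% carmine red dye in 0.5% carboxymethyl cellulose orally, set as time 0. Latency to the first red fecal pellet was measured, with a 6 h cut-off. One-way ANOVA followed by Dunnett test.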

[3] = system: Mus musculus; test: Gastroprokinetic activity in Swiss Webster mouse assessed as stimulation of gastrointestinal motility by measuring time required to defecation of red fecal pellet at 10 mg/kg, po incubated for 20 mins by carmine red dye assay; type: functional
Outline: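 Male Swiss Webster mice (5–8 weeks, 25–35 g), singly caged, 5–6 per group. Compound or vehicle was given by oral gavage 5 min before s.c. morphine (10 or 5 mg/kg) or vehicle. Oral vehicle was also given to naïve and morphine groups. 20 min after morphine, mice received 0.2 mL of 6% carmine red in 0.5% CMC p.o. (time 0). Time to the first red pellet was recorded, with a 6 h cut-off. One-way ANOVA with Dunnett test.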

[4] = target: T1, Mu-type opioid receptor (Mus musculus, UniProt P42866); test: Antagonist activity at mouse mu opioid receptor expressed in CHO cell membrane assessed as reduction in DAMGO-induced […]-GTPgammaS binding incubated for 1.5 hrs by liquid scintillation counting method; type: functional, cell membranes
[5] = system: Mus musculus; test: Gastroprokinetic activity in Swiss Webster mouse assessed as stimulation of gastrointestinal motility by measuring time required to defecation of red fecal pellet at 10 mg/kg, sc incubated for 5 mins followed by morphine addition at 10 mg/kg and measured after 20 mins by carmine red dye assay; type: functional; conditions: time 25 min; outline: as §1
[6] = system: Mus musculus; test: Antinociceptive activity against sc dosed Swiss Webster mouse model assessed as effect on morphine induced antinociception by measuring tail withdrawal latency from warm water incubated for 5 mins followed by morphine addition measured after 20 mins by warm water tail immersion assay; type: functional; conditions: for Activity: time 25.0 min
Outline: (§2)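 Male Swiss Webster mice, 5–8 weeks, 25–35 g, 6 per group. Tail immersed (distal third) in water at 56 ± 0.1 °C. Mice included only with baseline latency 2–4 s. Compound 10 mg/kg s.c.; in the challenge arm it was given 5 min before morphine 10 mg/kg s.c. Latency read 20 min after injection, 10-s cutoff. %MPE = (test − control)/(10 − control) × 100. Dunnett-corrected one-way ANOVA.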

[7] = target: T1, Mu-type opioid receptor; test: Binding affinity to mouse mu opioid receptor expressed in CHO cells in presence of naltrexone incubated for 1.5 hrs by competitive radioligand binding assay; type: cell-based
Outline: (§3)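 Competition binding. Membranes (30 μg protein) from CHO cells with mouse MOR or KOR, or human DOR. Incubated with radioligand and varying test concentrations in TME buffer, pH 7.4, 1.5 h at 30 °C. Filtration harvest. Nonspecific binding defined with 5 μM naltrexone (MOR), U50,488 (KOR) or SNC80 (DOR). IC₅₀ by nonlinear regression, converted to Ki by Cheng-Prusoff. Selectivity ratios taken from these Ki values. At least three independent experiments.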

[8] = target: T2, Delta-type opioid receptor (Homo sapiens, UniProt P41143); test: Binding affinity to human delta opioid receptor in presence of SNC80 incubated for 1.5 hrs by competitive radioligand binding assay; outline: as §3
[9] = target: T3, Kappa-type opioid receptor (Mus musculus, UniProt P33534); test: Binding affinity to mouse kappa opioid receptor expressed in CHO cells in presence of U50488 incubated for 1.5 hrs by competitive radioligand binding assay; type: cell-based; outline: as §3
[10] = system: Mus musculus; test: Antinociceptive activity against Swiss Webster mouse assessed as tail withdrawal latency from warm water by measuring maximum possible effect at 10 mg/kg, sc measured after 20 mins by warm water tail immersion assay; type: functional; outline: as §2
[11] = target: T4, Kappa-type opioid receptor (Homo sapiens, UniProt P41145); test: Antagonist activity at kappa opioid receptor (unknown origin) expressed in CHO cell membrane assessed as reduction in U50,488H -induced […]-GTPgammaS binding by measuring maximal efficacy incubated for 1.5 hrs by liquid scintillation counting method relative to control; type: functional, cell membranes
Outline: (§4)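 [³⁵S]GTPγS binding. Membranes (10 μg protein) from CHO cells expressing MOR, KOR or DOR. Buffer TME (50 mM Tris, 3 mM MgCl₂, 0.2 mM EGTA, pH 7.4) with 100 mM NaCl, 20 μM GDP and 0.1 nM [³⁵S]GTPγS. Test compound at varying concentrations. Incubation 1.5 h at 30 °C. Nonspecific binding with 20 μM unlabeled GTPγS. Reference full agonist at 3 μM: DAMGO (MOR), U50488H (KOR), SNC80 (DOR). Filtration, then scintillation counting. Duplicates, at least three repeats.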

[12] = target: T3, Kappa-type opioid receptor; test: Antagonist activity at kappa opioid receptor (unknown origin) expressed in CHO cell membrane assessed as reduction in U50,488H-induced […]-GTPgammaS binding incubated for 1.5 hrs by liquid scintillation counting method; type: functional, cell membranes
[13] = target: T2, Delta-type opioid receptor; test: Antagonist activity at human delta opioid receptor expressed in CHO cell membrane assessed as reduction in SNC80-induced […]-GTPgammaS binding incubated for 1.5 hrs by liquid scintillation counting method; type: functional, cell membranes
[14] = system: Mus musculus; test: Gastroprokinetic activity in Swiss Webster mouse assessed as stimulation of gastrointestinal motility by measuring time required to defecation of red fecal pellet at 10 mg/kg, po incubated for 5 mins followed by morphine addition at 10 mg/kg and measured after 20 mins by carmine red dye assay; type: functional; conditions: time 25 min; outline: as §1
[15] = target: T2, Delta-type opioid receptor; test: Antagonist activity at human delta opioid receptor expressed in CHO cell membrane assessed as reduction in SNC80-induced […]-GTPgammaS binding by measuring maximal efficacy incubated for 1.5 hrs by liquid scintillation counting method relative to control; type: functional, cell membranes; outline: as §4
[16] = species: Mus musculus; test: Selectivity index, ratio of Ki for binding affinity to mouse kappa opioid receptor to Ki for binding affinity to mouse mu opioid receptor; outline: as §3
[17] = target: Mu-type opioid receptor (Mus musculus) (UniProt P42866); test: Antagonist activity at mouse mu opioid receptor expressed in CHO cell membrane assessed as reduction in DAMGO-induced […]-GTPgammaS binding by measuring maximal efficacy incubated for 1.5 hrs by liquid scintillation counting method relative to control; type: functional, cell membranes; outline: as §4
[18] = Selectivity index, ratio of Ki for binding affinity to human delta opioid receptor to Ki for binding affinity to mouse mu opioid receptor; outline: as §3
[19] = system: Mus musculus; test: Antinociceptive activity against Swiss Webster mouse assessed as tail withdrawal latency from warm water by measuring maximum possible effect at 10 mg/kg, sc incubated for 5 mins followed by morphine addition measured after 20 mins by warm water tail immersion assay; type: functional; conditions: time 25 min; outline: as §2
[20] = target: Mu-type opioid receptor (Homo sapiens, UniProt P35372); test: Antagonist activity at human recombinant mu opioid receptor assessed as reduction in DAMGO-induced […]-GTPgammaS binding; type: functional
[21] = system: Mus musculus; test: Gastroprokinetic activity in Swiss Webster mouse assessed as stimulation of gastrointestinal motility by measuring time required to defecation of red fecal pellet at 10 mg/kg, po incubated for 5 mins followed by morphine addition at 5 mg/kg and measured after 20 mins by carmine red dye assay; type: functional; conditions: time 25 min; outline: as §1
[22] = target: T4, Kappa-type opioid receptor; test: Displacement of [3H]-U69593 from human recombinant kappa opioid receptor by radioligand binding assay
[23] = target: T4, Kappa-type opioid receptor; test: Antagonist activity at human recombinant kappa opioid receptor assessed as reduction in U50,488H-induced […]-GTPgammaS binding; type: functional
[24] = system: Mus musculus; test: Reversal of morphine induced constipation in Swiss Webster mouse at 10 mg/kg, po for 5 mins followed by morphine addition at 5 mg/kg and measured after 20 mins by carmine red dye assay; type: functional; outline: as §1
[25] = system: Mus musculus; test: Reversal of morphine induced constipation in Swiss Webster mouse at 10 mg/kg, po for 5 mins followed by morphine addition measured after 20 mins by carmine red dye assay relative to control; type: functional; conditions: time 25 min; outline: as §1

Compound: CN1CC[C@]23c4c5ccc(O)c4O[C@H]2[C@@H](O)C=C[C@H]3[C@H]1C5 [MORPHINE]
- Time [1]: 105 min
- Time [2]: 124 min
- Time [3]: 115 min

Compound: O=C(Cc1cc[nH]n1)N[C@H]1CC[C@@]2(O)[C@H]3Cc4ccc(O)c5c4[C@@]2(CCN3CC2CC2)[C@H]1O5
- EC50 [4]: 0.00617 µM
- Time [5]: 154 min
- Activity [6]: inactive
- Ki [7]: 0.00105 µM
- Ki [8]: 0.195 µM
- Ki [9]: 0.154 µM
- Activity [10]: inactive
- Emax ([11]; filed as antagonist): 49.9%
- EC50 [12]: 0.099 µM
- EC50 [13]: 0.0205 µM
- Time [14]: 57 min
- Emax ([15]; filed as antagonist): 69.3%

Compound: O=C(N[C@@H]1CC[C@@]2(O)[C@H]3Cc4ccc(O)c5c4[C@@]2(CCN3CC2CC2)[C@H]1O5)c1ncc[nH]1
- EC50 [4]: 0.00174 µM
- Ratio Ki [16]: 11
- Emax [17]: 7.5%
- Activity [6]: inactive
- Ki [7]: 0.00044 µM
- Ratio Ki [18]: 335
- Ki [8]: 0.146 µM
- Ki [9]: 0.0048 µM
- Activity [10]: inactive
- MPE [19]: 32.7%

Compound: O=C(N[C@H]1CC[C@@]2(O)[C@H]3Cc4ccc(O)c5c4[C@@]2(CCN3CC2CC2)[C@H]1O5)c1ncc[nH]1
- EC50 [4]: 0.00201 µM
- Ratio Ki [16]: 4
- Emax [17]: 7.85%
- AD50 ([6]; time 25 min): 5.3 mg/kg
- Ki [7]: 0.00047 µM
- Ratio Ki [18]: 152
- Ki [8]: 0.0709 µM
- Ki [9]: 0.00177 µM
- Activity [10]: inactive
- MPE [19]: 9.2%

Compound: C[N@+]1(CC2CC2)CC[C@]23c4c5ccc(O)c4O[C@H]2C(=O)CC[C@@]3(O)[C@H]1C5 [METHYLNALTREXONE]
- EC50 [20]: > 10 µM
- Time [21]: 111 min
- Ki [22]: 0.0321 µM
- EC50 [23]: > 10 µM
- Activity ([24]; time 25.0 min): inactive

Compound: O=C(N[C@@H]1CC[C@@]2(O)[C@H]3Cc4ccc(O)c5c4[C@@]2(CCN3CC2CC2)[C@H]1O5)c1cnc[nH]1
- EC50 [4]: 0.00115 µM
- Time [5]: 137 min
- Activity [6]: inactive
- Ki [7]: 0.00058 µM
- Ki [8]: 0.209 µM
- Time [21]: 27 min
- Ki [9]: 0.0188 µM
- Activity [10]: inactive
- Emax [11]: 9.03%
- EC50 [12]: 0.0117 µM
- Activity [25]: 38%
- Time [14]: 71 min
- Emax [15]: 22.1%
- Activity ([24]; time 25 min): 75%

Compound: O=C(N[C@@H]1CC[C@@]2(O)[C@H]3Cc4ccc(O)c5c4[C@@]2(CCN3CC2CC2)[C@H]1O5)c1ccncc1
- Time [21]: 151 min
- Activity ([24]; time 25.0 min): inactive
